Assay results published in ChEMBL document CHEMBL3865805, “Discovery and antiplatelet activity of a selective PI3Kβ inhibitor (MIPS-9922)” (Eur J Med Chem, 2016).
Activity calls are given as the source filed them. The calls are words filed in the database; no cut-off is given here.

How the values were obtained:
[1] = target: T1, Phosphatidylinositol 4,5-bisphosphate 3-kinase catalytic subunit beta isoform (Homo sapiens, UniProt P42338); test: Inhibition of PI3Kbeta (unknown origin) expressed in baculovirus-infected fall armyworm sf21 cells co-expressing p85 by kinase-glo luminescence assay
Outline: (§1)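 Recombinant p110 isoforms made by baculovirus in Sf21 cells. Kinase activity read by Kinase-Glo luminescence at 10 µM ATP. IC50 taken as the mean of at least two duplicate experiments.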
Target sequence in this assay (P42338 whole entry, canonical isoform): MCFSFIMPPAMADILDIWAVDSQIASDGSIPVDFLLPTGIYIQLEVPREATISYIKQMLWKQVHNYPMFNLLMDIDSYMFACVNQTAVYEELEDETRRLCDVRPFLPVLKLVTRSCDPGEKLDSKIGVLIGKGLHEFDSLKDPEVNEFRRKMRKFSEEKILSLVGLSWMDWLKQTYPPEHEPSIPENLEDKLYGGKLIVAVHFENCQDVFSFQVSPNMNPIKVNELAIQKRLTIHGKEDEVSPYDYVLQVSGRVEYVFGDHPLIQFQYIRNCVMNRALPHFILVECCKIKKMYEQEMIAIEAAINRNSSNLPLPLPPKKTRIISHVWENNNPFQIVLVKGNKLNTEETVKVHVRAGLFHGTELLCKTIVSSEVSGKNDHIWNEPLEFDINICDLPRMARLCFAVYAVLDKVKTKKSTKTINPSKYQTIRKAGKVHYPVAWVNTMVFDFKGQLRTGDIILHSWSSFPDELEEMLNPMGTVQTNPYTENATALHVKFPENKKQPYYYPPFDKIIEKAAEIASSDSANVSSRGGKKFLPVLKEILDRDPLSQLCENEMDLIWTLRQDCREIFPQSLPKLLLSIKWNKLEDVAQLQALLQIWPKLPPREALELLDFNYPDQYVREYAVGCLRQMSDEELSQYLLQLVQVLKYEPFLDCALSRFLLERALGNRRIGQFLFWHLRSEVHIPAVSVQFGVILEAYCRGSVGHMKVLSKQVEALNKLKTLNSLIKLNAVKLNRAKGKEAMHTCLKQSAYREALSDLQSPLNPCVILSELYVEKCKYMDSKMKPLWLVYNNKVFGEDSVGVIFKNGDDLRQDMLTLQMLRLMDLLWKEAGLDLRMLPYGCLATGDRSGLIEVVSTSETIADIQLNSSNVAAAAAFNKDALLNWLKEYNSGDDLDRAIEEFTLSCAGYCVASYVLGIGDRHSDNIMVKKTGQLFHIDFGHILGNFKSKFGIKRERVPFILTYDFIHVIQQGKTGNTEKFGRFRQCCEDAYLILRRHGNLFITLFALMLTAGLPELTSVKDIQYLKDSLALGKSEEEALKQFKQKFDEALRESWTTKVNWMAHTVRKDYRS

[2] = target: T2, Phosphatidylinositol 4,5-bisphosphate 3-kinase catalytic subunit delta isoform (Homo sapiens, UniProt O00329); test: Inhibition of PI3Kdelta (unknown origin) expressed in baculovirus-infected fall armyworm sf21 cells co-expressing p85 by kinase-glo luminescence assay; outline: as §1
T2 sequence (O00329 whole entry): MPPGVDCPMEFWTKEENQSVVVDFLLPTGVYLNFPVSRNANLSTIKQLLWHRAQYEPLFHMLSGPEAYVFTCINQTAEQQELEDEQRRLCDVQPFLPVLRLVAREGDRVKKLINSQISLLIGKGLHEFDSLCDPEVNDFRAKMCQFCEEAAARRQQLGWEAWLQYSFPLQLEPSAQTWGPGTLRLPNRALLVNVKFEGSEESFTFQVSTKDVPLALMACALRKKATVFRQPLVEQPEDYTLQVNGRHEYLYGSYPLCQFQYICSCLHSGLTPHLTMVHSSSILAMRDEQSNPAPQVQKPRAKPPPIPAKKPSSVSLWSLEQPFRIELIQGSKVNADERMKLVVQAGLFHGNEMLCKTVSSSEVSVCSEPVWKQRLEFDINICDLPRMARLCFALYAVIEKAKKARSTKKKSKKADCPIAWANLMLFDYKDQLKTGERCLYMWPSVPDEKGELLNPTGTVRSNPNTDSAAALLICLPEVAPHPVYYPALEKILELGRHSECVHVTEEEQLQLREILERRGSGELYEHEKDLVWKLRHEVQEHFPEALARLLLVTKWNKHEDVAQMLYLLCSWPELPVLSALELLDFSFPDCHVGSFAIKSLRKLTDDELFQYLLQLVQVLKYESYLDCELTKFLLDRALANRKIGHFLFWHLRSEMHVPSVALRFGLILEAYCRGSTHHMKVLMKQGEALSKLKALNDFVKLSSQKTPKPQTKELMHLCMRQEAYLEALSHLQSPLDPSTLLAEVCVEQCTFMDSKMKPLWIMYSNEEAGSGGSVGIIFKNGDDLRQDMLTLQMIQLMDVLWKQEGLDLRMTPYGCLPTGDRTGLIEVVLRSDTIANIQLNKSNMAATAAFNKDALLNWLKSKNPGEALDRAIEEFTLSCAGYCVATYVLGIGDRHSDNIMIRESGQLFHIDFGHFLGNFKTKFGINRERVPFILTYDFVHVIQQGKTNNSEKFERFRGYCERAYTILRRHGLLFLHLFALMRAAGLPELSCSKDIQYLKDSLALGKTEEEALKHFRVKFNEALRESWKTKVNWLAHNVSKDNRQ

[3] = target: T1, Phosphatidylinositol 4,5-bisphosphate 3-kinase catalytic subunit beta isoform; test: Inhibition of PI3Kbeta in human washed platelets assessed as suppression of ADP-induced platelet aggregation at 1 to 1000 nM preincubated for 5 mins followed by ADP stimulation after 10 mins by light transmission aggregometric analysis
Outline: (§2)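 Washed human platelets in a conventional aggregometer. Aggregation induced by ADP; IC50 taken from the dose-response curve.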
Target sequence in this assay (P42338 whole entry, looked up, canonical isoform): as the sequence (P42338 whole entry, canonical isoform) above

[4] = Inhibition of PI3Kbeta in human washed platelets assessed as suppression of TRAP-induced platelet aggregation at 10 to 1000 nM preincubated for 5 mins followed by TRAP stimulation after 10 mins by light transmission aggregometric analysis
[5] = target: T1, Phosphatidylinositol 4,5-bisphosphate 3-kinase catalytic subunit beta isoform; test: Inhibition of PI3Kbeta in human washed platelets assessed as suppression of ADP-induced platelet aggregation preincubated for 5 mins followed by ADP stimulation after 10 mins by light transmission aggregometric analysis; outline: as §2
Target sequence in this assay (P42338 whole entry, looked up, canonical isoform): as the sequence (P42338 whole entry, canonical isoform) above

[6] = target: T1, Phosphatidylinositol 4,5-bisphosphate 3-kinase catalytic subunit beta isoform; test: Inhibition of PI3Kbeta in human washed platelets assessed as suppression of ADP-induced platelet aggregation at 0.5 uM preincubated for 5 mins followed by 25 uM ADP stimulation after 10 mins by light transmission aggregometric analysis
Outline: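 Washed human platelets in an aggregometer. Inhibitor at 0.5 µM. Aggregation induced by 5, 10 or 25 µM ADP; percent inhibition read.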
Target sequence in this assay (P42338 whole entry, looked up, canonical isoform): as the sequence (P42338 whole entry, canonical isoform) above

Platelet [7] = test: Antiplatelet activity against human washed platelets assessed as reduction in shear-induced stationary platelet adhesionto vWF matrix at 2 uM preincubated for 5 mins followed by blood perfusion after 4 mins; type: functional, cell-based
Outline: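 Human whole blood, anticoagulated, perfused over a vWf matrix at 1800 s^-1 for 4 min; stationary platelet adhesion scored. Vehicle DMSO 0.25% taken as 100%. Drug tested up to 5 µM. t test against 0.1 µM drug.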

[8] = Drug level in iv dosed rat serum after 5 mins by LC-MS analysis; type: ADME, organism-based; details: read-out: Drug uptake
[9] = Drug level in iv dosed rat serum after 60 mins by LC-MS analysis; type: ADME, organism-based; details: read-out: Drug uptake
Platelet [10] = test: […] activity in human washed platelets assessed as […] ADP-induced platelet aggregation at 10 to 1000 nM preincubated for 5 mins followed by ADP stimulation after 10 mins by light transmission aggregometric analysis; type: functional, cell-based

| Compound | IC50 [1] [nM] | IC50 [2] [nM] | further results |
| --- | --- | --- | --- |
| O=C([C@@H]1CCCN1)N1CCN(c2nc(N3CCOCC3)nc(-n3c(C(F)F)nc4ccccc43)n2)CC1 |  |  | inhibition [5]: Dose-dependent effect; inhibition [4]: Active |
| Cc1cc(C(C)Nc2ccccc2)c2nc(N3CCOCC3)cc(=O)n2c1 (stereo not drawn) |  |  | inhibition [6]: Active; inhibition (Platelet [7]): Active; concentration at 5 min [8]: 2000 nM; concentration at 1 h [9]: 200 nM |
| O=C(C1CCNCC1)N1CCN(c2nc(N3CCOCC3)nc(-n3c(C(F)F)nc4ccccc43)n2)CC1 | 3210 | 330 |  |
| C[C@@H](N)C(=O)N1CCC(c2nc(N3CCOCC3)nc(-n3c(C(F)F)nc4ccccc43)n2)CC1 | 3200 | 740 |  |
| N[C@@H](CC(=O)N1CCN(c2nc(N3CCOCC3)nc(-n3c(C(F)F)nc4ccccc43)n2)CC1)c1ccccc1 | 1800 | 17000 |  |
| CC(C)C[C@H](N)CC(=O)N1CCN(c2nc(N3CCOCC3)nc(-n3c(C(F)F)nc4ccccc43)n2)CC1 | > 10000 | 9100 |  |
| C[C@H](N)C(=O)N1CCN(c2nc(N3CCOCC3)nc(-n3c(C(F)F)nc4ccccc43)n2)CC1 |  |  | inhibition [3]: Active |
| FC(F)c1nc2ccccc2n1-c1nc(NC2CCNCC2)nc(N2CCOCC2)n1 | 2110 |  |  |
| NCC(=O)NC1CCCN(c2nc(N3CCOCC3)nc(-n3c(C(F)F)nc4ccccc43)n2)C1 (stereo not drawn) | 1210 |  |  |
| NCCCC[C@H](N)C(=O)N1CCN(c2nc(N3CCOCC3)nc(-n3c(C(F)F)nc4ccccc43)n2)CC1 |  |  | Activity (Platelet [10]): Active |
| NCC(=O)NC1CCN(c2nc(N3CCOCC3)nc(-n3c(C(F)F)nc4ccccc43)n2)CC1 | 1330 |  |  |
| O=C(C1CCCN1)N1CCC(c2nc(N3CCOCC3)nc(-n3c(C(F)F)nc4ccccc43)n2)CC1 (single isomer, unassigned) | 2000 |  |  |

More lines, main results first:

| IC50 [1] [nM] | IC50 [2] [nM] | Compound | further results |
| --- | --- | --- | --- |
| 540 | 1090 | C[C@H](N)C(=O)N1CCC(c2nc(N3CCOCC3)nc(-n3c(C(F)F)nc4ccccc43)n2)CC1 |  |
| 360 | 120 | NCC(=O)N1CCC(c2nc(N3CCOCC3)nc(-n3c(C(F)F)nc4ccccc43)n2)CC1 |  |
| 521 |  | CC(=O)NC1CCN(c2nc(N3CCOCC3)nc(-n3c(C(F)F)nc4ccccc43)n2)CC1 |  |
| 190 | 1000 | NCCC1CCN(c2nc(N3CCOCC3)nc(-n3c(C(F)F)nc4ccccc43)n2)CC1 | inhibition [3]: Active; inhibition [4]: Active |
| 428 |  | NCC(=O)NCC1CCN(c2nc(N3CCOCC3)nc(-n3c(C(F)F)nc4ccccc43)n2)CC1 |  |
| 811 |  | NCC1CCN(c2nc(N3CCOCC3)nc(-n3c(C(F)F)nc4ccccc43)n2)CC1 |  |
| 36 | 12 | O=C([C@H]1CCCN1)N1CCN(c2nc(N3CCOCC3)nc(-n3c(C(F)F)nc4ccccc43)n2)CC1 | inhibition [5]: Dose-dependent effect; inhibition [4]: Active |
| 554 |  | NC1CCCN(c2nc(N3CCOCC3)nc(-n3c(C(F)F)nc4ccccc43)n2)C1 (stereo not drawn) |  |
| 1060 |  | NCC(=O)N1CCC(Nc2nc(N3CCOCC3)nc(-n3c(C(F)F)nc4ccccc43)n2)CC1 |  |
| 955 |  | NC1CCN(c2nc(N3CCOCC3)nc(-n3c(C(F)F)nc4ccccc43)n2)CC1 |  |
